Shown are actives, neighbours in structure and some others; about 2.2% of the full set was active somewhere.
EBI2 block: blocks human EBI2 receptor beta-arrestin signaling. P32249. EBI2 beta-arrestin recruitment, luminescence, 7a,25-OHC stimulated. inhibition, % at 5 µM. hit rate 0.81% among 360,000. AID 651636; in the data active means inhibition above about 38%;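 further: enzyme fragment complementation signal reports receptor beta-arrestin coupling in cells; 0% = agonist plus DMSO wells and 100% = wells without agonist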
m5-HT2A agonist: activates the mouse 5-HT2A serotonin receptor. CHO-K1 mHTR2A beta-arrestin complementation, luminescence; percent of 30 µM serotonin response. P35363. hit rate 0.66% among 360,000. activation, % at 7.6 µM. AID 624169;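 active means activation above a run cutoff, the mean activation of all tested compounds plus 3 SD, cut at about 14% in these data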;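 further: 0% = plate median of compound wells and 100% = 30 µM serotonin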
CCR6 antag: blocks CCL20-driven beta-arrestin recruitment at human CCR6; P51684; CHO-K1 CCR6 PathHunter beta-arrestin, luminescence, CCL20-stimulated; inhibition, % at 20 µM; hit rate 0.49% among 340,000;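 active means compounds whose inhibition of the agonist-driven luminescence signal at 20 µM reaches about 50%, limit read from the data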;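 further: cells stimulated with CCL20 at 14 nM final; plate controls were DMSO with CCL20 for no effect and DMSO without agonist for full effect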
Target sequence (P51684 whole entry, looked up): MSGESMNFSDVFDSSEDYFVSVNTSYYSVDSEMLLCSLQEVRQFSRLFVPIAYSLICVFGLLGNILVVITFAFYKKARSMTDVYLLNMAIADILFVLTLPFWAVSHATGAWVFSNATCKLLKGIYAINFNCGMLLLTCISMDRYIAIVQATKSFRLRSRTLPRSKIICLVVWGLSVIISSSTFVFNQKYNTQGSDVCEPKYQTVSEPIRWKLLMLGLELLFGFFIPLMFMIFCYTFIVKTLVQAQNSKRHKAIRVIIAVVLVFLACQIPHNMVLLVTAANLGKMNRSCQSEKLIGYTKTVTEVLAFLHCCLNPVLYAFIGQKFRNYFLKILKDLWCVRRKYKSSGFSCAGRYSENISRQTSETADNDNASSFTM
APJ ag: APJ receptor agonism. P35414. CHO-K1 APJ PathHunter beta-arrestin, luminescence; 0% DMSO wells, 100% apelin. activation, % at 20 µM. hit rate 0.11% among 330,000. AID 2520;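 active means activation more than six SD over the plate average, tested at 20 µM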;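 further: 0% = DMSO alone and 100% = apelin-13 at 10 nM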
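Assay system: CHO-K1 cells stably expressing ProLink-tagged human APJ and arrestin–beta-gal acceptor. Compound dosing: 20 µM single point, 1% DMSO. Times: 16-18 h seeding, 90 min dark compound exposure, 60 min detection. Detection: beta-gal luminescence. Evaluation: APJ–arrestin association signal. Controls: negative DMSO alone, positive Apelin-13 at 10 nM.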
CXCR6 block: inhibitors of human CXCR6 receptor | O00574 | CHO-K1 PathHunter CXCR6 beta-arrestin, luminescence | inhibition, % at 20 µM | hit rate 0.36% among 360,000; in the data active means inhibition above about 34%, passing the limit was not always enough;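 further: antagonist mode with CXCL16 agonist at 10 nM final; 0% = 10 nM CXCL16 with DMSO and 100% = unstimulated wells without agonist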
Target sequence (O00574 whole entry, looked up): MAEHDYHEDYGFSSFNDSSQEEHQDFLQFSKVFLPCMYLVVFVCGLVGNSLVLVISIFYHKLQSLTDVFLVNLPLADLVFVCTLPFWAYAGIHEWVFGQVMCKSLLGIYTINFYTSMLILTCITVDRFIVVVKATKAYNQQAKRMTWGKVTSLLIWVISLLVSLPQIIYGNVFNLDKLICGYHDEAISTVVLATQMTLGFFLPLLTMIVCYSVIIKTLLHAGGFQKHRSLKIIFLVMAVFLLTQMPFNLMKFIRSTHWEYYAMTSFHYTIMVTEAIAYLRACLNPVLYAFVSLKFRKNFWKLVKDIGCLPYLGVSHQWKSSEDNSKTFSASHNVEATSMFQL
APJ antag: APJ receptor antagonism; P35414; inhibition, % at 20 µM; hit rate 0.32% among 330,000; CHO-K1 APJ beta-arrestin complementation, luminescence;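 active means inhibition above about 40% at 20 µM, limit read from the data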;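 further: cells challenged with 10 nM apelin-13 agonist together with compound; plate controls were apelin-13 plus DMSO wells for no effect and DMSO wells lacking apelin-13 for full effect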
MOR ag counter: activates human mu opioid receptor in HTR2A counterscreen. hit rate 5.3% among 2,300. U2OS OPRM1 beta-arrestin PathHunter, luminescence; DMSO 0%, DAMGO 9.3 µM 100%. shares compounds with m5-HT2A agonist. activation, % at 9.3 µM;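 active means mean activation above the mean of DMSO-only wells plus 3 SD, cut at about 0.5% in these data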
m5-HT2A ag conf: confirmation of mouse HTR2A serotonin receptor agonists; shares compounds with m5-HT2A agonist; activation, % at 7.6 µM; CHO-K1 PathHunter beta-arrestin recruitment, luminescence; DMSO 0%, 30 µM serotonin 100%; hit rate 19% among 2,300;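 active means mean activation across triplicates above the hit threshold derived in the original primary screen, cut at about 15% in these data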
* = called active by the depositor; / = no result shown.

SMILES | EBI2 block | m5-HT2A agonist | CCR6 antag | APJ ag | CXCR6 block | APJ antag | MOR ag counter | m5-HT2A ag conf
O=C(/C=C/c1ccc(S(=O)(=O)N2CCOCC2)cc1)N1CCN(c2ccc(F)cc2)CC1 | -8 | 1 | 2 | -2 | -15 | -3 | / | /
OC(c1ccc(F)cc1)c1nc(-c2cccc(C(F)(F)F)c2)cs1 (centres undefined) | 4 | 23* | / | / | -10 | / | 0 | -6
COc1cccc(CNC(=O)c2cc3c(c(-c4cccc(-c5cccc(C#N)c5)c4)n2)[C@H](CCO)N(S(=O)C(C)(C)C)C3)c1 (some centres undefined) | 34 | 4 | / | / | 0 | / | / | /
O=C(/C=C/c1ccc(OCCCF)cc1)Nc1ccnc(-c2cccnc2)n1 | -17 | 4 | -13 | 2 | -12 | -16 | / | /
CCn1cc(C(=O)NN)c(=O)c2cc(F)c(N3CCCCC3)cc21 | 4 | -3 | 10 | -2 | -11 | -3 | / | /
NC(=O)c1ccc(/C=N/O)[n+](Cc2ccccc2)c1 | -13 | 16* | -1 | 0 | 2 | 7 | -1 | -3
COC(=O)c1cc2ccsc2n1CC(=O)Nc1ccc(N(C)C)cc1 | 1 | 0 | 5 | 2 | -4 | 4 | / | /
Cc1ccc(N(Cc2ccccc2)C(=O)c2ccc(C)c(S(=O)(=O)N3CCOCC3)c2)cc1 | 3 | 15* | 21 | -3 | 6 | -15 | 0 | 2
Cc1cc2oc3ccc(NCCCn4ccnc4)cc3c(=O)c2cc1C | -3 | 20* | 10 | 14 | -5 | -2 | 1.4* | 9
Cc1nc2cc(Oc3nc(NCCN(C)C)nc4ccsc34)ccc2s1 | -14 | 34* | / | / | 1 | / | -1 | 4
CC(C)C[C@H]1CN(CCCC[C@H]2CNC(=O)C(=O)N2Cc2ccccc2)C(=O)C(=O)N1CCc1ccc(O)cc1 | -9 | -1 | / | / | -5 | / | / | /
CCCn1c(SCC(=O)NCCc2ccc(Cl)cc2Cl)n[nH]c1=O | 3 | 16* | 2 | 2 | -6 | -16 | 0 | 0
Cn1c(N)c(C(=O)COC(=O)CCC2CCCC2)c(=O)n(C)c1=O | -7 | 20* | 11 | -1 | 2 | 8 | 0 | -5
Cc1ccc(-c2ccc(/C=C3\SC(N4CCOCC4)=NC3=O)o2)cc1 | 17 | 15* | 6 | -5 | 3 | -27 | 0 | 39*
Cc1c(C)c2ccc(OCC(=O)Nc3ccccn3)cc2oc1=O | 0 | 18* | -9 | 1 | 1 | 34 | -1 | -3
Cc1ccc(NC(=O)CN2C(=O)c3ccccc3S2(=O)=O)c(C)c1 | -3 | 18* | -2 | 0 | -14 | 4 | 0 | -2
COc1ccc(CN2CCN(CC(O)Cn3c4ccccc4c4ccccc43)CC2)cc1 (centres undefined) | -5 | 19* | 1 | 2 | -15 | -7 | 1.1* | 8
Cn1ncc2c(Nc3ccc(O)cc3)nc(Cl)nc21 | 3 | 18* | 11 | -3 | -8 | 10 | -1 | -3
O=C(O)C1CCCCC1C(=O)NCCc1ccc(Cl)cc1 (centres undefined) | -14 | 7 | -16 | -4 | -4 | -18 | / | /
Cc1cc(F)ccc1-c1cc(C(=O)NCc2cccs2)[nH]n1 | 11 | -2 | / | / | 0 | / | / | /
O=C(Nc1ccccc1Cl)c1cc(C2CCCCN2C(=O)c2cccs2)on1 (centres undefined) | 3 | -6 | / | / | 4 | / | / | /
Nc1nc(CN2CCN(c3ccccc3)CC2)nc(N2CCCc3ccccc32)n1 | -6 | 28* | -1 | -3 | -1 | 14 | 0 | 71*
Cn1nc(C(C)(C)C)cc1C(=O)N1CCCCC1c1cc(C(=O)NCc2cccnc2)no1 (centres undefined) | -4 | 15* | / | / | -7 | / | 0 | 1
CCCCOCCCNC(=O)C[C@@H]1C[C@@]2(C(=O)OC)CCCCC=C2N(Cc2cccc3ccccc23)C1=O | 16 | -6 | / | / | 12 | / | / | /
COc1ccc(OC)c(CC(=O)Nc2ccc3c(c2)c(=O)n(C)n3Cc2cccc(C(F)(F)F)c2)c1 | 7 | -5 | / | / | -4 | / | / | /
SMILES | EBI2 block | m5-HT2A agonist | CCR6 antag | APJ ag | CXCR6 block | APJ antag | MOR ag counter | m5-HT2A ag conf
CCCCn1nnnc1C(c1cc2ccccc2o1)N1CCN(C(=O)OCC)CC1 (centres undefined) | 1 | 17* | / | / | -4 | / | -1 | -5
Cc1ccc(/C=N\NC(=O)Cc2cccn2C)o1 | 5 | 0 | 5 | -3 | -4 | 0 | / | /
O=C(CN(C(=O)c1csnn1)c1ccc2c(c1)OCCO2)NCc1ccccc1 | -4 | 15* | 18 | -3 | -2 | 16 | -1 | -4
CCOc1cc(CN2CCN(C(=O)c3ccco3)CC2)ccc1OC | -5 | 18* | -7 | -1 | -4 | -1 | -1 | 71*
CCN(CC)c1ccc(S(=O)(=O)N2CCOCC2)cc1NC(=O)COC(=O)C1=COCCO1 | 3 | 4 | 24 | / | 8 | / | / | /
O=C(c1ccco1)N1CCN(c2c(-c3ccccc3)c3cc(Cl)ccc3[nH]c2=O)CC1 | 22 | 52* | -1 | -4 | 4 | 9 | 1.3* | 24*
COc1ccc(-c2nc3ccc(C)cn3c2NCc2ccccc2)cc1SC1CCCCC1 | -28 | -5 | 10 | 25 | 7 | -12 | / | /
Cc1ccc(N(C)S(=O)(=O)c2cccc(C(=O)Oc3ccc4c(C)cc(=O)oc4c3)c2)cc1 | -9 | 19* | -7 | -2 | 2 | 7 | 0 | -3
COc1ccc(C2=CC(c3sccc3C)n3nnnc3N2)cc1 (centres undefined) | -8 | 15* | 15 | -5 | 18 | 28 | 0 | 2
CC1C(=O)N(Cc2cn(CCC3OCCCO3)nn2)CCS(=O)(=O)N1Cc1ccc(-c2ccc(Cl)c(Cl)c2)cc1 (centres undefined) | 15 | 5 | / | / | -4 | / | / | /
CCOC(=O)C1CCN(CC(C)(C)NS(=O)(=O)c2ccc(C)cc2)CC1 | 6 | 20* | 12 | -3 | -1 | -3 | -1 | 2
CCCCCCCCN1C(=O)[C@H](CC(=O)NCCCOCCCC)C[C@@]2(C(=O)OCC)CCCC=C12 | 12 | -6 | / | / | 13 | / | / | /
COc1ccc(C2=Nc3ccccc3N(C(=O)c3ccc4ncccc4c3)C2C(=O)NC(C)(C)C)cc1 (centres undefined) | 15 | 0 | / | / | / | / | / | /
COc1ccc(C(C(=O)NC2CCCC2)N(Cc2ccccc2)C(=O)c2snc(C(N)=O)c2N)cc1OC (centres undefined) | 4 | 16* | -3 | -2 | -4 | -10 | -1 | -1
CCCCCCCCC(c1nc2ccccc2[nH]1)N1CCN=C1c1cc2ccccc2[nH]1 (centres undefined) | -16 | -2 | / | / | -7 | / | / | /

Assay outcomes deposited in PubChem BioAssay by several laboratories.
